# Results from article PMC8740777 (The FASEB Journal, 2022).
# Columns and labels:
# Human primary astrocytes [1] = assay: Ca2+ mobilization assay, functional antagonism; assay type: cell-based; conditions: 18 h pretreatment, Fig. 2B,C
# Procedure, shortened: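 Astrocytes were pretreated overnight (18 h) with 1 or 10 µM test compound, then loaded with calcium dye for 1 h without compound before S1P stimulation, with Ca2+ mobilization recorded. Inhibition was assessed against 10 µM S1P. Mean ± SD, n = 4, pooled from three independent experiments.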
# Human primary astrocytes [2] = assay: Ca2+ mobilization assay, agonistic application; assay type: cell-based; conditions: for effect on intracellular Ca2+ mobilization as agonist: Fig. 2A, agonistic application
# Procedure, shortened: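 Human primary astrocytes were plated at 10 000 cells/well in 384-well plates (day 0), switched to FreeStyle 293 expression medium on day 1 for 18 h, then loaded with FLIPR Calcium 4 dye for 1 h […]. Intracellular Ca2+ was monitored kinetically across a concentration series up to 30 µM, and logEC50 was taken from concentration-response curves.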
# Human primary astrocytes [3] = assay: cAMP AlphaScreen assay, Gαi-coupled agonist mode; assay type: cell-based; conditions: Fig. 2D, 10 µM FSK
# Procedure, shortened: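 Primary human astrocytes suspended in HBSS with 0.5 mM IBMX, 5 mM HEPES and 0.1% BSA, 5000 cells/well. Compound added with 10 µM forskolin (final), 30 min at room temperature. Lysis buffer (pH 7.4) carried biotin-cAMP/donor beads, then 1 h dark. AlphaScreen read: excitation 680 nm, emission 570 nm. Baseline-corrected, normalized to S1P, three-parameter curve fit. Mean ± SD, n = 3–5 over three experiments.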
# Human primary astrocytes [4] = assay: cAMP AlphaScreen assay, functional antagonism; assay type: cell-based; conditions: 10 µM, 18 h pretreatment
# Procedure, shortened: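 Astrocytes were pretreated 18 h with 10 µM test compound, then resuspended in HBSS with 0.5 mM IBMX, 5 mM HEPES and 0.1% BSA at 5000 cells/well. Cells were stimulated with S1P plus 10 µM forskolin for 30 min at room temperature. cAMP was read by AlphaScreen after 1 h dark incubation with donor beads in lysis buffer. Data were baseline-corrected, normalized to S1P response and fitted with three-parameter curves. Mean ± SD, n = 3–4.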
# S1P2 = S1P2 (Homo sapiens, UniProt O95136); assay: S1PR internalization assay, short-term; assay type: cell-based; conditions: 1 µM, 1 h, FCM, normalized to vehicle
# Procedure, shortened: (§1)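 C6 glioblastoma cells stably expressing an HA-tagged human S1P receptor subtype, grown in high-glucose DMEM with 10% FBS and penicillin–streptomycin. Test compound or S1P (1 µM) applied for 1 h. Surface receptor stained with anti-HA (clone 3F10), then PE anti-rat IgG, and read by flow cytometry. Vector-transfected C6 cells served as negative control. Levels normalized to vehicle; n = 4 from two independent experiments.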
# S1P1 [5] = molecular target: T1, S1P1 (Homo sapiens, UniProt P21453); assay: S1P1 internalization, wash-out experiment in S1P1-C6 cells; assay type: cell-based; conditions: 1 µM for 4 h, 18 h compound-free medium, FCM
# S1P3 = S1P3 (Homo sapiens, UniProt Q99500); assay: S1PR internalization assay, short-term; assay type: cell-based; conditions: 1 µM, 1 h, FCM, normalized to vehicle
# Procedure, shortened: as §1
# S1P5 = S1P5 (Homo sapiens, UniProt Q9H228); assay: S1PR internalization assay, short-term; assay type: cell-based; conditions: 1 µM, 1 h, FCM, normalized to vehicle
# Procedure, shortened: as §1
# S1P1 [6] = molecular target: T1, S1P1; assay: S1PR internalization assay, short-term; assay type: cell-based; conditions: 1 µM, 1 h, FCM, normalized to vehicle
# Procedure, shortened: as §1
# S1P4 = molecular target: T2, S1P4 (Homo sapiens, UniProt O95977); assay: S1PR internalization assay, short-term; assay type: cell-based; conditions: 1 µM, 1 h, FCM, normalized to vehicle
# T2 sequence (O95977 1-384): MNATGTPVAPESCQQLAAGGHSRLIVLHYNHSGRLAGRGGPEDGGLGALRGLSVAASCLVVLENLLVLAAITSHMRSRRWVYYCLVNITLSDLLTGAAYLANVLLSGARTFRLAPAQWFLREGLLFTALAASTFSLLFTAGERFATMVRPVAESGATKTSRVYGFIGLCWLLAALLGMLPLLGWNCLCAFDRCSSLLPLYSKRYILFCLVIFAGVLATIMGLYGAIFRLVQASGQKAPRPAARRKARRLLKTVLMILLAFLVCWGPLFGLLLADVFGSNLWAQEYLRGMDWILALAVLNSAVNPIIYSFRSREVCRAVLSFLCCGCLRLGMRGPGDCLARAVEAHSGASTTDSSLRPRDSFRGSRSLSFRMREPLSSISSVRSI
# Procedure, shortened: as §1
# S1P1 [7] = molecular target: T1, S1P1; assay: compensated interferometric reader; assay type: binding
# Procedure, shortened: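 Nanovesicles were made by sonicating C6 glioblastoma cells overexpressing HA-tagged human S1P1, with vector-transfected C6 cells as control. Vesicles were incubated 1 h with increasing test compound concentrations. Compensated interferometric reader signal was read against a reference of compound without vesicles. Specific binding was taken as S1P1-vesicle signal minus control-vesicle signal.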
# [8] = molecular target: S1P1‐EGFP fusion construct (Homo sapiens, UniProt P21453); assay: S1P1-EGFP internalization imaging in human primary astrocytes; assay type: cell-based; conditions: 1 µM, 1 h
# MS fatigue = conditions: OPTIMUM Phase 3 study; cited from earlier work
# [9] = tested on: cuprizone‐induced demyelination; assay: cuprizone-induced demyelination, preventative paradigm; assay type: in vivo, C57BL/6J mice; conditions: 30 mg/kg b.i.d. oral during 5 weeks 0.2% cuprizone
# Procedure, shortened: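 Male C57BL/6J mice (8 weeks old) received 0.2% cuprizone diet for 5 weeks with concurrent oral test compound, 30 mg/kg suspension in 0.25% methylcellulose/0.05% polysorbate 80, twice daily 8 h apart. Brains were perfusion-fixed in 10% NBF and cryoprotected, then cut into 30 µm coronal sections. Sections were stained with Black Gold II and immunostained for Olig2 and Iba1. Signal was quantified in a constant ROI in the midline corpus callosum or cingulum.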
# S1P1 [10] = conditions: cited from earlier work
# Human primary astrocytes [11] = assay: Single-cell RNA-seq of cytokine-stimulated astrocytes; assay type: cell-based; conditions: 1 µM; for number of DEGs, cytokines + ponesimod vs cytokines: total
# Procedure, shortened: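 Primary human astrocytes (500 000 cells per 6 cm dish) received a cytokine mix (TNF-α, IFN-γ, IL-17, IL-1β, IL-6; 25 ng/ml each) ± 1 µM test compound for 24 or 48 h. 10x Chromium 3′ v3 capture targeted 10 000 cells, with NovaSeq sequencing and GRCh38 alignment. Data were normalized by regularized negative binomial regression and SNN-clustered. MAST DEGs: FDR p < .05, log2FC > 1.1. A fibroblast/pericyte cluster was excluded.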
# [12] = tested on: cuprizone‐induced demyelination; assay: cuprizone model, therapeutic paradigm; assay type: in vivo, C57BL/6J mice; conditions: 30 mg/kg
# T1 sequence (P21453 whole entry): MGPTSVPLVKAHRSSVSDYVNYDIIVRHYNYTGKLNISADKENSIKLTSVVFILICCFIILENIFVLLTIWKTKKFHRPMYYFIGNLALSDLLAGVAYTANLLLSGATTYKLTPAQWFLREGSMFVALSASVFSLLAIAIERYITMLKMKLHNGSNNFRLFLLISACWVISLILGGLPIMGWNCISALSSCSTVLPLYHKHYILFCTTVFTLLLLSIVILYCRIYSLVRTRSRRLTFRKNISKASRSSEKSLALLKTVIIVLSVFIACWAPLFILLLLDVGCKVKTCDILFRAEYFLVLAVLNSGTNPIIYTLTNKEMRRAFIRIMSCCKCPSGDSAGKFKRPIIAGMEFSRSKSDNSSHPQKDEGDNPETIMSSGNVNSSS
# Sequence of S1P2 (O95136 whole entry): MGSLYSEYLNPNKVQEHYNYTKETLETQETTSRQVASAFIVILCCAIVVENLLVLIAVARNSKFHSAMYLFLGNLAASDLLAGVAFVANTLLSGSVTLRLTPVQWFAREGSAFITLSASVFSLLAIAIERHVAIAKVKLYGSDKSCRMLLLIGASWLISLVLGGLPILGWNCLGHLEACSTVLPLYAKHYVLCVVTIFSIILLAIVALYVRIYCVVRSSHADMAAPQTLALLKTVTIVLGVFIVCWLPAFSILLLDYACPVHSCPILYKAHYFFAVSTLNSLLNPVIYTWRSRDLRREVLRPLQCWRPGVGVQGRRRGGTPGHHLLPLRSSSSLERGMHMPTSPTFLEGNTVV
# Sequence of S1P3 (Q99500 whole entry): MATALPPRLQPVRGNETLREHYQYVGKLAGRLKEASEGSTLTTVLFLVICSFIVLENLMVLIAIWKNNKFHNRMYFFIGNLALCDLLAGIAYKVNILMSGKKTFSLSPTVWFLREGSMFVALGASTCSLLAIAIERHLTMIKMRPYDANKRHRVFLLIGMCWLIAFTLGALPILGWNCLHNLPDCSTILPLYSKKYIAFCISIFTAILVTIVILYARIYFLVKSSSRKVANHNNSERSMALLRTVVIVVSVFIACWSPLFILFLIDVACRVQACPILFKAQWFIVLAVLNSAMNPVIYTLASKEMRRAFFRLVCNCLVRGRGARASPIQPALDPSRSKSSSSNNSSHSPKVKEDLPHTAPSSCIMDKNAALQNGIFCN
# Sequence of S1P5 (Q9H228 whole entry): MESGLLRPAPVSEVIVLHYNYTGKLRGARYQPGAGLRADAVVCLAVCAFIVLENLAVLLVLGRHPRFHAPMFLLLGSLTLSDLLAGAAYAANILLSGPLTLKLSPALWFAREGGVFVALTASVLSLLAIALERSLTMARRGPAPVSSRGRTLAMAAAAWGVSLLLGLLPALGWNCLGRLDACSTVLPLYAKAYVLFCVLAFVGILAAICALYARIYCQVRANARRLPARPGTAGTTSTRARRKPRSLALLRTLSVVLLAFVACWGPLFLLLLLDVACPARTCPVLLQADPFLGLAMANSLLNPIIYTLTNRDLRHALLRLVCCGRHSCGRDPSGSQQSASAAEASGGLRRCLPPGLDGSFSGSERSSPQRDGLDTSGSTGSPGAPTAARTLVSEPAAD
# Sequence of S1P1‐EGFP fusion construct (P21453 whole entry, the tested form may be a part): as the sequence (P21453 whole entry) above
smiles,measurement,setting,value
"CCCCCCCCc1ccc(CC[C@](N)(CO)COP(=O)(O)O)cc1 [Fingolimod-P, fingolimod phosphate]",inhibition of S1P-induced Ca2+ mobilization (functional antagonism),Human primary astrocytes [1],minor
same,effect on intracellular Ca2+ mobilization as agonist,Human primary astrocytes [2],"none of the S1PR modulators (ponesimod, siponimod, ozanimod, or fingolimod‐P) affected intracellular Ca^2+ mobilization"
same,effect on inhibiting cAMP production as agonists,Human primary astrocytes [3],Neither ponesimod nor fingolimod‐P showed any effect
same,effect on S1P-induced cAMP inhibition (functional antagonism),Human primary astrocytes [4],right shift of cAMP‐inhibitory curves
"CCCCCCCCCCCCC/C=C/[C@@H](O)[C@@H](N)COP(=O)(O)O [S1P, Sphingosine 1‐phosphate]",cell surface expression of S1P2,S1P2,significantly reduced cell surface expression
same,cell surface expression of S1P1 after wash-out,S1P1 [5],recycled to the cell surface
same,cell surface expression of S1P3,S1P3,significantly reduced cell surface expression
same,EC50,"Human primary astrocytes [2]; Homo sapiens, Astrocyte, read-out: logEC50, intracellular Ca2+ response (converted)",93.1 nM
same,cell surface expression of S1P5,S1P5,significantly reduced cell surface expression
same,cell surface expression of S1P1,S1P1 [6],significantly reduced cell surface expression
same,cell surface expression of S1P4,S1P4,relatively less responsive
CCc1cc(/C(C)=N/OCc2ccc(C3CCCCC3)c(C(F)(F)F)c2)ccc1CN1CC(C(=O)O)C1 [Siponimod],inhibition of S1P-induced Ca2+ mobilization (functional antagonism),Human primary astrocytes [1],minor
same,effect on intracellular Ca2+ mobilization as agonist,Human primary astrocytes [2],"none of the S1PR modulators (ponesimod, siponimod, ozanimod, or fingolimod‐P) affected intracellular Ca^2+ mobilization"
same,Kd,S1P1 [7],0.8 ± 0.97 nM
CCC/N=C1\S/C(=C\c2ccc(OC[C@H](O)CO)c(Cl)c2)C(=O)N1c1ccccc1C [Ponesimod],S1P1 internalization (S1P1-EGFP imaging),[8],rapid S1P1 internalization
same,cell surface expression of S1P2,S1P2,remained unchanged
same,cell surface expression of S1P1 after wash-out,S1P1 [5],reduced cell surface expression of S1P1 for a sustained period of time
same,inhibition of S1P-induced Ca2+ mobilization (functional antagonism),Human primary astrocytes [1],blocked S1P‐induced Ca^2+ mobilization in a concentration‐dependent manner
same,cell surface expression of S1P3,S1P3,remained unchanged
same,Ca2+ signal at highest concentration,"Human primary astrocytes [2]; 30 µM, Figure S1",induced a Ca^2+ signal only at the highest concentration
same,effect on intracellular Ca2+ mobilization as agonist,Human primary astrocytes [2],"none of the S1PR modulators (ponesimod, siponimod, ozanimod, or fingolimod‐P) affected intracellular Ca^2+ mobilization"
same,"MS fatigue, secondary endpoint",MS fatigue,achieved a novel secondary endpoint of reduced MS fatigue
same,effect on inhibiting cAMP production as agonists,Human primary astrocytes [3],Neither ponesimod nor fingolimod‐P showed any effect
same,cell surface expression of S1P5,S1P5,remained unchanged
same,GFAP+ astrocytes in the CC,[9],increased in the CC
same,GFAP+ astrocytes in the cingulum,[9],tended to decrease in the cingulum
same,Iba1+ microglia in the cingulum,[9],significantly decreased
same,demyelination in the cingulum (black gold II staining),[9],protected mice from demyelination in the cingulum
same,number of Olig2+ oligodendrocytes in CC and cingulum,[9],increased
same,selectivity for S1P1 as compared to other S1PRs,S1P1 [10],> 10 fold
same,Kd,S1P1 [7],2.09 ± 0.27 nM
same,effect on S1P-induced cAMP inhibition (functional antagonism),Human primary astrocytes [4],effectively blocked S1P‐induced cAMP inhibition
same,common DEGs: upregulated by cytokines and downregulated by ponesimod,Human primary astrocytes [11]; 24 and 48 h,2432 DEGs
same,"number of downregulated DEGs, cytokines + ponesimod vs cytokines",Human primary astrocytes [11]; 24 h,4031
same,"number of upregulated DEGs, cytokines + ponesimod vs cytokines",Human primary astrocytes [11]; 24 h,34
same,"number of DEGs, cytokines + ponesimod vs cytokines",Human primary astrocytes [11]; 24 h,4065 DEGs
same,"number of downregulated DEGs, cytokines + ponesimod vs cytokines",Human primary astrocytes [11]; 48 h,822
same,"number of upregulated DEGs, cytokines + ponesimod vs cytokines",Human primary astrocytes [11]; 48 h,130
same,"cellular distribution on UMAP, ponesimod alone","Human primary astrocytes [11]; 48 h, no cytokines",highly overlapping cellular distribution as compared to controls
same,"number of DEGs, cytokines + ponesimod vs cytokines",Human primary astrocytes [11]; 48 h,952 DEGs
same,"expression of S1PR1, S1PR2 and S1PR3",Human primary astrocytes [11]; cytokine-enhanced expression,suppressed
same,FOS expression,Human primary astrocytes [11]; cytokine-stimulated astrocytes,significantly inhibited FOS expression
same,metallothionein (MT) gene expression in Cluster 8,Human primary astrocytes [11]; cytokine-stimulated astrocytes,significantly downregulated
same,"proliferating astrocyte clusters (Clusters 6, 9, and 12)",Human primary astrocytes [11]; cytokine-stimulated astrocytes,blocked decreases in proliferating astrocyte clusters
same,cellular fractions of reactive astrocyte clusters,"Human primary astrocytes [11]; cytokine-stimulated astrocytes, Clusters 3, 8, 10, 11, 15","selectively decreased the cellular fractions of Clusters 8, 10, and 15"
same,cell surface expression of S1P1,S1P1 [6],only reduced the cell surface expression of S1P1
same,cell surface expression of S1P4,S1P4,remained unchanged
same,remyelination after cuprizone diet cessation,[12]; prolonged treatment (3 weeks),significantly enhanced remyelination in the cingulum
same,remyelination after cuprizone diet cessation,[12]; short-term treatment (1 week),did not show any beneficial effects
CC(C)Oc1ccc(-c2nc(-c3cccc4c3CC[C@@H]4NCCO)no2)cc1C#N [Ozanimod],inhibition of S1P-induced Ca2+ mobilization (functional antagonism),Human primary astrocytes [1],blocked S1P‐induced Ca^2+ mobilization in a concentration‐dependent manner
same,effect on intracellular Ca2+ mobilization as agonist,Human primary astrocytes [2],"none of the S1PR modulators (ponesimod, siponimod, ozanimod, or fingolimod‐P) affected intracellular Ca^2+ mobilization"
